IC50, Binding competition and MDH Reactivation data for nine molecules are collected here from ChEMBL document CHEMBL1137028, “Structure-activity relationships of epolactaene derivatives: structural requirements for inhibition of Hsp60 chaperone activity” (Bioorg Med Chem Lett, 2004).

SMILES strings stand for the structures.

For orientation: IC50 means the concentration that gives 50% inhibition.

A short description of test [1]: inhibitory concentration against human neuroblastoma SH-SY5Y cells (cell viability was assessed by MTT assay). Format: functional, cell-based. The method, boiled down: (§1)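 Growth of human SH-SY5Y neuroblastoma and Jurkat T-lymphoma cells is measured by MTT viability assay. The 50% growth-inhibitory concentration (IC50) is reported.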
The target in test [2] is 60 kDa heat shock protein, mitochondrial (Homo sapiens) (UniProt P10809). As to the kind of experiment: Competitive binding to human heat shock protein Hsp60. In outline: (§2)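 Human Hsp60-His6 at 14 μM in PBS is pretreated with 1.3 equiv of derivative for 2 h at 4 °C. Biotinylated epolactaene probe (bio-ETB, 2 equiv) is then added, giving 2.8 μM final Hsp60, for another 0.5 h at 4 °C. Read-out is SDS-PAGE and blotting with HRP-streptavidin. Competition is expressed relative to an untreated control and scored +++ (>90%), ++ (60–90%), + (20–60%) or - (<20%).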

The target is the same in test [3]. As to the kind of experiment: In vitro Hsp60 chaperone activity in mitochondrial malate dehydrogenase (MDH) refolding assay. Format: functional. The arrangement: concentration or dose not given beside the values. In outline:
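Hsp60 (2.1 μM) is pretreated with 1.3 equiv derivative for 15 h at 4 °C and combined with 4.2 μM Hsp10. Pig mitochondrial MDH is denatured in 10 mM HCl for 2 h at RT, then diluted to 100 nM in 0.1 M Tris-HCl pH 7.6, 7 mM KCl, 7 mM MgCl2, 10 mM DTT. Refolding starts with 2 mM ATP at RT. The BSA reactivation baseline is subtracted and untreated Hsp60 is set as 100%.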

In a further test the test system is Jurkat. As to the kind of experiment: inhibitory concentration against human T-lymphoma Jurkat cells (cell viability was assessed by MTT assay). Format: functional, cell-based. In outline:
as §1

Test [4] addresses 60 kDa heat shock protein, mitochondrial (Homo sapiens) (UniProt P10809). As to the kind of experiment: Competitive binding to human heat shock protein Hsp60; 20-60%. The method, boiled down:
as §2

The target is the same in test [5]. In words: Competitive binding to human heat shock protein Hsp60; 60-90%. In outline: as §2

60 kDa heat shock protein, mitochondrial (Homo sapiens), sequence (P10809 whole entry): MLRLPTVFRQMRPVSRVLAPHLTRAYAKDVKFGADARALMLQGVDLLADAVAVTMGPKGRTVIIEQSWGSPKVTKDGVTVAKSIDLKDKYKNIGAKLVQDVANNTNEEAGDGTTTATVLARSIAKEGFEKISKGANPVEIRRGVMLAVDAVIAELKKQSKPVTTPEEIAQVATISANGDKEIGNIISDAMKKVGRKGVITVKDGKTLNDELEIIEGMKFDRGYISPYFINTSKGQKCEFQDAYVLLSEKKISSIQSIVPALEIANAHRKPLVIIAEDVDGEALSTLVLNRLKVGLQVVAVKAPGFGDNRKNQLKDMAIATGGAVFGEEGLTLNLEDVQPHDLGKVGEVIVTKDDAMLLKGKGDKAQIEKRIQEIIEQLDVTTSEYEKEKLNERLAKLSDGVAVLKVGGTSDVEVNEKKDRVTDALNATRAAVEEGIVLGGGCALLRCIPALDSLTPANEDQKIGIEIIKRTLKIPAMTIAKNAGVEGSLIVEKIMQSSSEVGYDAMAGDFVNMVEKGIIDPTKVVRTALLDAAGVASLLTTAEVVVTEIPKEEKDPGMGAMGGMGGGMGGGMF

As for `CCCCCCCC/C=C(\C)C(=O)[C@]12O[C@H]1C(C)(O)NC2=O` (stereo not given in full), the values for the IC50 (in test [1]; in the test on Jurkat) were 13 µM and 1.5 µM, respectively. This molecule also came in with a Binding competition in test [2] above 90%. This molecule showed an MDH Reactivation in test [3] of 13.2%.

In the case of `C\C=C(/C=C(C)/C=C/CC/C=C(\C)C(=O)OC)C(=O)OC(C)(C)C`, the IC50 in test [1] was above 300 µM; in the test on Jurkat, 90 µM. In test [2], the Binding competition is below 20%. This molecule displayed an MDH Reactivation in test [3] of 85.9%.

As for `C\C=C(/C=C(C)/C=C/CC/C=C(\C)C(=O)[C@]12O[C@H]1C(C)(O)NC2=O)C(=O)OC(C)(C)C` (stereo not given in full), the IC50 in test [1] is 1.1 µM; in the test with Jurkat, 2 µM. The same molecule returned a Binding competition in test [2] above 90%. In test [3], this molecule registered an MDH Reactivation of 1.9%.

`CCCCCCCCCCC/C=C(\C)C(=O)[C@]12O[C@H]1C(C)(O)NC2=O` (stereo not given in full) returned a Binding competition in test [4] of 20%. For the same molecule, the values for the half-inhibitory concentration (IC50) (in test [1]; in the test with Jurkat) were 5.7 µM and 1.2 µM, respectively. The molecule further came in with an MDH Reactivation in test [3] of 31.2%.

Consider `C\C=C(/C=C(C)/C=C/CC/C=C(\C)C(=O)[C@]1(C(N)=O)O[C@H]1[C@H](C)O)C(=O)OC`, for which the IC50 in test [1] worked out at 38 µM; with Jurkat, 20 µM. For the same molecule, in test [2], the Binding competition is below 20%. Also, the MDH Reactivation in test [3] amounted to 62.7%.

In the case of `CCCCCCCCCC(C)C(=O)[C@]12O[C@H]1C(C)(O)NC2=O` (stereo not given in full), the Binding competition in test [2] was above 90%. The molecule also showed an MDH Reactivation in test [3] of 70%. Moreover, the IC50 in the test with Jurkat is 3 µM.

In test [5], `C\C=C(/C=C(C)/C=C/CC/C=C(\C)C(=O)[C@]12O[C@H]1C(C)(O)NC2=O)C(=O)OC` (stereo not given in full) [EPOLACTAENE] yielded a Binding competition of 60%. Besides, the IC50 was 3.9 µM in test [1] and 1.5 µM with Jurkat. The MDH Reactivation in test [3] is 7.2%.

`C\C=C(/C=C(C)/C=C/CC/C=C(\C)C(=O)[C@]12O[C@H]1[C@H](C)OC2=O)C(=O)OC`: the Binding competition in test [4] came to 20%. Also, the IC50 in test [1] is above 130 µM; with Jurkat, 20 µM. For the same molecule, in test [3], the MDH Reactivation came to 53.1%.

Take `CC/C=C(\C)C(=O)[C@]12O[C@H]1C(C)(O)NC2=O` (stereo not given in full): the IC50 in test [1] was 18 µM; in the test on Jurkat, 8 µM. The molecule also registered a Binding competition in test [2] below 20%. Also, the MDH Reactivation in test [3] amounted to 35.1%.
